Experiments:
Format in all cases: functional
[1] = system: Pseudoperonospora cubensis; test: Antifungal activity against Pseudoperonospora cubensis assessed as fungicidal activity at 200 mg/L (beneficial crop - cucumber)
Method in brief: (§1)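 In vivo preventive test on cucumber as host plant.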

[2] = system: Botrytis cinerea; test: Antifungal activity against Botryotinia fuckeliana assessed as fungicidal activity at 200 mg/L (beneficial crop - cucumber); method in brief: as §1
[3] = system: Podosphaera fuliginea; test: Antifungal activity against Podosphaera fuliginea assessed as fungicidal activity at 200 mg/L (beneficial crop - cucumber); method in brief: as §1
[4] = system: Rhizoctonia solani; test: Antifungal activity against Rhizoctonia solani assessed as fungicidal activity at 200 mg/L (beneficial crop - cucumber); method in brief: as §1

SMILES	inhibition at 200 µg/mL [1] [%]	inhibition at 200 µg/mL [2] [%]	inhibition at 200 µg/mL [3] [%]	inhibition at 200 µg/mL [4] [%]
CO/C=C(/C(=O)OC)c1ccccc1COc1ccccc1C(=O)/C=C/c1ccc(OC)cc1	0	0	0	0
CO/C=C(/C(=O)OC)c1ccccc1COc1ccc(C(=O)/C=C/c2ccc(C)c(C)c2)cc1	67	0	30	0
CO/C=C(/C(=O)OC)c1ccccc1COc1ccc(C(=O)/C=C/c2ccc(OC)c(OC)c2)cc1	11	0	0	0
CO/C=C(/C(=O)OC)c1ccccc1COc1ccc(C(=O)/C=C/c2cccc(OC)c2)cc1	86	0	0	20
CO/C=C(/C(=O)OC)c1ccccc1COc1ccc(C(=O)/C=C/c2ccc(Cl)c(Cl)c2)cc1	33	0	67	37
CO/C=C(/C(=O)OC)c1ccccc1COc1ccc(C(=O)/C=C/c2ccccc2Cl)cc1	100	0	0	0
CO/C=C(/C(=O)OC)c1ccccc1COc1ccc(C(=O)/C=C/c2ccc3c(c2)OCO3)cc1	0	0	0	0
CO/C=C(/C(=O)OC)c1ccccc1COc1ccc(C(=O)/C=C/c2ccc(F)cc2)cc1	100	0	0	23
CCOc1ccc(/C=C/C(=O)c2ccc(OCc3ccccc3/C(=C\OC)C(=O)OC)cc2)cc1	59	0	0	0
CO/C=C(/C(=O)OC)c1ccccc1COc1ccc(C(=O)/C=C/c2ccc(Cl)cc2Cl)cc1	67	0	78	27
CO/C=C(/C(=O)OC)c1ccccc1COc1ccc(C(=O)/C=C/c2ccco2)cc1	0	0	0	0
CO/C=C(/C(=O)OC)c1ccccc1COc1ccc(C(=O)/C=C/c2cccs2)cc1	0	0	0	0
CO/C=C(/C(=O)OC)c1ccccc1COc1ccc(C(=O)/C=C/c2cccc(F)c2)cc1	97	0	0	0
CO/C=C(/C(=O)OC)c1ccccc1COc1ccc(C(=O)/C=C/c2ccccc2Br)cc1	83	0	67	21
CO/C=C(/C(=O)OC)c1ccccc1COc1ccc(C(=O)/C=C/c2ccccc2)cc1	0	0	0	0
CCc1ccc(/C=C/C(=O)c2ccc(OCc3ccccc3/C(=C\OC)C(=O)OC)cc2)cc1	15	0	56	69
CO/C=C(/C(=O)OC)c1ccccc1COc1ccc(C(=O)/C=C/c2ccc(C(C)(C)C)cc2)cc1	22	0	67	0
CO/C=C(/C(=O)OC)c1ccccc1COc1ccc(C(=O)/C=C/c2c(F)cccc2Cl)cc1	67	0	0	0
CO/C=C(/C(=O)OC)c1ccccc1COc1ccc(Cl)cc1C(=O)/C=C/c1ccc(OC)cc1	0	0	0	0
CO/C=C(/C(=O)OC)c1ccccc1COc1ccc(Cl)cc1C(=O)/C=C/c1ccccc1	0	0	0	0
CO/C=C(/C(=O)OC)c1ccccc1COc1ccccc1C(=O)/C=C/c1cccc(Cl)c1	39	0	0	0
CO/C=C(/C(=O)OC)c1ccccc1COc1ccccc1C(=O)/C=C/c1cccc(Br)c1	78	0	0	0
CO/C=C(/C(=O)OC)c1ccccc1COc1ccc(C)cc1C(=O)/C=C/c1ccc(Cl)cc1	89	0	0	0

SMILES	inhibition at 200 µg/mL [1] [%]	inhibition at 200 µg/mL [2] [%]	inhibition at 200 µg/mL [3] [%]	inhibition at 200 µg/mL [4] [%]
CO/C=C(/C(=O)OC)c1ccccc1COc1ccc(Cl)cc1C(=O)/C=C/c1ccccc1Cl	0	0	0	0
CO/C=C(/C(=O)OC)c1ccccc1COc1ccc(Cl)cc1C(=O)/C=C/c1ccc(Cl)cc1	0	21	86	0
CO/C=C(/C(=O)OC)c1ccccc1COc1ccccc1C(=O)/C=C/c1ccc(Br)cc1	0	0	0	0
CO/C=C(/C(=O)OC)c1ccccc1COc1ccccc1C(=O)/C=C/c1ccc(Cl)cc1	0	0	0	0
CO/C=C(/C(=O)OC)c1ccccc1COc1ccccc1C(=O)/C=C/c1cccc(OC)c1	61	11	0	0
CO/C=C(/C(=O)OC)c1ccccc1COc1ccccc1C(=O)/C=C/c1ccc(C)c(C)c1	0	0	0	0
CO/C=C(/C(=O)OC)c1ccccc1COc1ccccc1C(=O)/C=C/c1ccc(OC)c(OC)c1	0	0	0	0
CO/C=C(/C(=O)OC)c1ccccc1COc1ccc(C(=O)/C=C/c2ccc(Br)cc2)cc1	56	0	0	0
CO/C=C(/C(=O)OC)c1ccccc1COc1ccc(C(=O)/C=C/c2cccc(Br)c2)cc1	56	0	0	0
CO/C=C(/C(=O)OC)c1ccccc1COc1ccc(C(=O)/C=C/c2ccc(OC)cc2)cc1	62	0	0	0
CO/C=C(/C(=O)OC)c1ccccc1COc1ccc(C(=O)/C=C/c2cccc(C)c2)cc1	47	0	0	0
CO/C=C(/C(=O)OC)c1ccccc1COc1ccc(C(=O)/C=C/c2ccc(C)cc2)cc1	75	0	0	38
CO/C=C(/C(=O)OC)c1ccccc1COc1cccc(C(=O)/C=C/c2ccc3c(c2)OCO3)c1	0	0	0	29
CCOc1ccc(/C=C/C(=O)c2cccc(OCc3ccccc3/C(=C\OC)C(=O)OC)c2)cc1	33	0	0	0
CO/C=C(/C(=O)OC)c1ccccc1COc1cccc(C(=O)/C=C/c2ccc(Cl)cc2Cl)c1	54	0	0	30
CO/C=C(/C(=O)OC)c1ccccc1COc1cccc(C(=O)/C=C/c2ccco2)c1	0	16	0	0
CO/C=C(/C(=O)OC)c1ccccc1COc1cccc(C(=O)/C=C/c2cccs2)c1	0	24	0	0
CO/C=C(/C(=O)OC)c1ccccc1COc1cccc(C(=O)/C=C/c2cccc(F)c2)c1	0	10	0	36
CO/C=C(/C(=O)OC)c1ccccc1COc1cccc(C(=O)/C=C/c2ccccc2F)c1	0	0	0	38
CO/C=C(/C(=O)OC)c1ccccc1COc1cccc(C(=O)/C=C/c2ccccc2Br)c1	100	0	59	31
CCc1ccc(/C=C/C(=O)c2cccc(OCc3ccccc3/C(=C\OC)C(=O)OC)c2)cc1	100	0	78	0
CO/C=C(/C(=O)OC)c1ccccc1COc1cccc(C(=O)/C=C/c2ccc(C(C)(C)C)cc2)c1	28	0	78	0
CO/C=C(/C(=O)OC)c1ccccc1COc1ccc(Cl)cc1C(=O)/C=C/c1ccc(C)cc1	0	0	0	0
